From ChEMBL document CHEMBL4715682, “Potent trifluoromethoxy, trifluoromethylsulfonyl, trifluoromethylthio and pentafluorosulfanyl containing (1,3,4-oxadiazol-2-yl)benzamides against drug-resistant Gram-positive bacteria” (RSC Med Chem, 2020)
Converted amounts (≈) assume the structure as drawn. The source made the active and inactive calls. The rule behind the calls is not given here.

Assays:
Staphylococcus aureus [1] = experiment: Antibacterial activity against Staphylococcus aureus ATCC 25923 assessed as inhibition of visible bacterial growth incubated for 18 to 20 hrs by CLSI method; assay type: functional; settings: time 18-20 hrs
Procedure, shortened: (§1)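 CLSI broth microdilution. Strains grown aerobically overnight on tryptic soy agar at 37 °C, adjusted to 0.5 McFarland and diluted in cation-adjusted Mueller–Hinton broth to about 5×10^5 CFU/mL. Compounds and control drugs serially diluted across the plate. Incubated aerobically at 37 °C for 18-20 h. MIC is the lowest concentration with no visible growth.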

Staphylococcus aureus [2] = experiment: Antibacterial activity against methicillin-resistant Staphylococcus aureus ATCC 33592 assessed as inhibition of visible bacterial growth incubated for 18 to 20 hrs by CLSI method; assay type: functional; settings: time 18-20 hrs; procedure, shortened: as §1
Staphylococcus aureus [3] = experiment: Antibacterial activity against methicillin-sensitive Staphylococcus aureus ATCC 6538 assessed as inhibition of visible bacterial growth incubated for 18 to 20 hrs by CLSI method; assay type: functional; settings: time 18-20 hrs; procedure, shortened: as §1
Staphylococcus aureus [4] = experiment: Antibacterial activity against methicillin-sensitive Staphylococcus aureus NRS 107 assessed as inhibition of visible bacterial growth incubated for 18 to 20 hrs by CLSI method; assay type: functional; settings: time 18-20 hrs; procedure, shortened: as §1
Staphylococcus aureus [5] = experiment: Antibacterial activity against methicillin-resistant Staphylococcus aureus NRS 119 assessed as inhibition of visible bacterial growth incubated for 18 to 20 hrs by CLSI method; assay type: functional; settings: time 18-20 hrs; procedure, shortened: as §1
Staphylococcus aureus [6] = experiment: Antibacterial activity against methicillin-resistant Staphylococcus aureus NRS382 assessed as inhibition of visible bacterial growth incubated for 18 to 20 hrs by CLSI method; assay type: functional; settings: time 18-20 hrs; procedure, shortened: as §1
Staphylococcus aureus [7] = experiment: Antibacterial activity against methicillin-resistant Staphylococcus aureus NRS383 assessed as inhibition of visible bacterial growth incubated for 18 to 20 hrs by CLSI method; assay type: functional; settings: time 18-20 hrs; procedure, shortened: as §1
Staphylococcus aureus [8] = experiment: Antibacterial activity against methicillin-resistant Staphylococcus aureus NRS384 assessed as inhibition of visible bacterial growth incubated for 18 to 20 hrs by CLSI method; assay type: functional; settings: time 18-20 hrs; procedure, shortened: as §1
Staphylococcus aureus [9] = experiment: Antibacterial activity against methicillin-resistant Staphylococcus aureus NRS123 assessed as inhibition of visible bacterial growth incubated for 18 to 20 hrs by CLSI method; assay type: functional; settings: time 18-20 hrs; procedure, shortened: as §1
Staphylococcus aureus [10] = experiment: Antibacterial activity against methicillin-resistant Staphylococcus aureus NRS385 assessed as inhibition of visible bacterial growth incubated for 18 to 20 hrs by CLSI method; assay type: functional; settings: time 18-20 hrs; procedure, shortened: as §1
Staphylococcus aureus [11] = experiment: Antibacterial activity against methicillin-resistant Staphylococcus aureus NRS386 assessed as inhibition of visible bacterial growth incubated for 18 to 20 hrs by CLSI method; assay type: functional; settings: time 18-20 hrs; procedure, shortened: as §1
Staphylococcus aureus [12] = experiment: Antibacterial activity against methicillin-resistant Staphylococcus aureus NRS387 assessed as inhibition of visible bacterial growth incubated for 18 to 20 hrs by CLSI method; assay type: functional; settings: time 18-20 hrs; procedure, shortened: as §1
Staphylococcus aureus [13] = experiment: Antibacterial activity against methicillin-resistant Staphylococcus aureus NRS483 assessed as inhibition of visible bacterial growth incubated for 18 to 20 hrs by CLSI method; assay type: functional; settings: time 18-20 hrs; procedure, shortened: as §1
Staphylococcus aureus [14] = experiment: Antibacterial activity against methicillin-resistant Staphylococcus aureus NRS484 assessed as inhibition of visible bacterial growth incubated for 18 to 20 hrs by CLSI method; assay type: functional; settings: time 18-20 hrs; procedure, shortened: as §1
Staphylococcus aureus [15] = experiment: Antibacterial activity against vancomycin-resistant Staphylococcus aureus 10 assessed as inhibition of visible bacterial growth incubated for 18 to 20 hrs by CLSI method; assay type: functional; settings: time 18-20 hrs; procedure, shortened: as §1
Staphylococcus aureus [16] = experiment: Antibacterial activity against vancomycin-resistant Staphylococcus aureus 12 assessed as inhibition of visible bacterial growth incubated for 18 to 20 hrs by CLSI method; assay type: functional; settings: time 18-20 hrs; procedure, shortened: as §1
[17] = system: Staphylococcus epidermidis; experiment: Antibacterial activity against Staphylococcus epidermidis NRS101 assessed as inhibition of visible bacterial growth incubated for 18 to 20 hrs by CLSI method; assay type: functional; settings: time 18-20 hrs
Procedure, shortened: (§2)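 Broth microdilution per CLSI. Strains grown aerobically overnight on TSA at 37 °C, suspended to 0.5 McFarland, diluted in CAMHB to about 5×10^5 CFU/mL. Agents serially diluted across plate; aerobic incubation 37 °C for 18-20 h. MIC = lowest concentration completely preventing visible growth.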

Streptococcus pneumoniae [18] = experiment: Antibacterial activity against cephalosporin-resistant Streptococcus pneumoniae ATCC 51916 assessed as inhibition of visible bacterial growth incubated for 18 to 20 hrs by CLSI method; assay type: functional; settings: time 18-20 hrs; procedure, shortened: as §1
Streptococcus pneumoniae [19] = experiment: Antibacterial activity against […] Streptococcus pneumoniae ATCC 700677 assessed as inhibition of visible bacterial growth incubated for 18 to 20 hrs by CLSI method; assay type: functional; settings: time 18-20 hrs; procedure, shortened: as §1
Enterococcus faecalis [20] = experiment: Antibacterial activity against vancomycin- resistant Enterococcus faecalis ATCC 51299 assessed as inhibition of visible bacterial growth incubated for 18 to 20 hrs by CLSI method; assay type: functional; settings: time 18-20 hrs; procedure, shortened: as §1
Enterococcus faecalis [21] = experiment: Antibacterial activity against vancomycin- resistant Enterococcus faecalis ATCC 700221 assessed as inhibition of visible bacterial growth incubated for 18 to 20 hrs by CLSI method; assay type: functional; settings: time 18-20 hrs; procedure, shortened: as §1
Listeria monocytogenes = experiment: Antibacterial activity against Listeria monocytogenes ATCC 19111 assessed as inhibition of visible bacterial growth incubated for 18 to 20 hrs by CLSI method; assay type: functional; settings: time 18-20 hrs; procedure, shortened: as §2
Escherichia coli = experiment: Antibacterial activity against Escherichia coli ATCC 25404 assessed as inhibition of visible bacterial growth at 16 ug/ml incubated for 18 to 20 hrs by CLSI method; assay type: functional, organism-based; settings: B ATCC 25404, dose 16.0 µg/ml, time 18-20 hrs; procedure, shortened: as §1
Pseudomonas aeruginosa = experiment: Antibacterial activity against Pseudomonas aeruginosa ATCC 27853 assessed as inhibition of visible bacterial growth at 16 ug/ml incubated for 18 to 20 hrs by CLSI method; assay type: functional, organism-based; settings: dose 16.0 µg/ml, time 18-20 hrs; procedure, shortened: as §1
Acinetobacter baumannii = experiment: Antibacterial activity against Acinetobacter baumannii ATCC 19606 RW4 assessed as inhibition of visible bacterial growth at 16 ug/ml incubated for 18 to 20 hrs by CLSI method; assay type: functional, organism-based; settings: ATCC 19606 = CIP 70.34 = JCM 6841 RW4, dose 16.0 µg/ml, time 18-20 hrs; procedure, shortened: as §1
Caco-2 = experiment: Cytotoxicity against human Caco2 cells assessed as reduction in cell viability at 64 ug/ml incubated for 2 hrs by MTS assay; assay type: cell-based; settings: caco-2, 2 h, dose 64 µg/ml
[22] = Hemolytic activity in human RBC at 128 ug/ml incubated for 60 mins relative to control; assay type: ADME, cell-based, Erythrocyte; settings: red blood cells (erythrocytes), dose 128 µg/ml, read-out: Activity
Procedure, shortened: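 Single-donor human erythrocytes as a 5% v/v suspension in PBS. Compounds serially diluted in PBS, in triplicate, and incubated with RBCs at 37 °C for 60 min. PBS served as the negative control and Triton-X as the positive control. Samples spun at 4,000 rpm for 5 min and supernatant absorbance read at 540 nm. Percent hemolysis = 100×(sample−negative)/(positive−negative).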

Staphylococcus aureus [23] = experiment: Bactericidal activity against methicillin-resistant Staphylococcus aureus ATCC 33592 assessed as reduction in bacterial growth incubated for 18 hrs by CLSI method; assay type: functional
Staphylococcus aureus [24] = experiment: Synergistic antibacterial activity against methicillin-resistant Staphylococcus aureus ATCC 33592 assessed as fractional inhibitory concentration index in presence of linezolid by checkerboard assay; assay type: functional
Staphylococcus aureus [25] = experiment: Synergistic antibacterial activity against methicillin-resistant Staphylococcus aureus ATCC 33592 assessed as fractional inhibitory concentration index in presence of methicillin by checkerboard assay; assay type: functional
Staphylococcus aureus [26] = experiment: Synergistic antibacterial activity against methicillin-resistant Staphylococcus aureus ATCC 33592 assessed as fractional inhibitory concentration index in presence of daptomycin by checkerboard assay; assay type: functional
Staphylococcus aureus [27] = experiment: Synergistic antibacterial activity against methicillin-resistant Staphylococcus aureus ATCC 33592 assessed as fractional inhibitory concentration index in presence of Vancomycin; assay type: functional
Staphylococcus aureus [28] = experiment: Antibacterial activity against methicillin-resistant Staphylococcus aureus ATCC 33592 assessed as reduction in bacterial count at 3 x MIC incubated upto 24 hrs by time kill analysis; assay type: functional; settings: time hrs <=24
Procedure, shortened: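 Time-kill assay. […] Samples taken at 0, 2, 4, 8, 12 and 24 h, serially diluted in PBS and plated on tryptic soy agar. Viable CFU/mL counted after 18-20 h at 37 °C.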

J774 = experiment: Cytotoxicity against mouse J774 cells assessed as reduction in cell viability at 32 ug/ml incubated for 24 hrs by MTS assay; assay type: cell-based; settings: j774, 24 h, dose 32 µg/ml

O=C(Nc1nnc(-c2cccs2)o1)c1ccc(S(F)(F)(F)(F)F)cc1
MIC (Staphylococcus aureus [1]): 0.25 µg/mL (≈ 0.629 µM)
MIC (Staphylococcus aureus [2]): 0.5 µg/mL (≈ 1.26 µM)
MIC (Staphylococcus aureus [3]): 0.5 µg/mL (≈ 1.26 µM)
MIC (Staphylococcus aureus [4]): 0.125 µg/mL (≈ 0.315 µM)
MIC (Staphylococcus aureus [5]): 0.06 µg/mL (≈ 0.151 µM)
MIC (Staphylococcus aureus [6]): 0.5 µg/mL (≈ 1.26 µM)
MIC (Staphylococcus aureus [7]): 1 µg/mL (≈ 2.52 µM)
MIC (Staphylococcus aureus [8]): 0.5 µg/mL (≈ 1.26 µM)
MIC (Staphylococcus aureus [9]): 0.25 µg/mL (≈ 0.629 µM)
MIC (Staphylococcus aureus [10]): 0.5 µg/mL (≈ 1.26 µM)
MIC (Staphylococcus aureus [11]): 0.125 µg/mL (≈ 0.315 µM)
MIC (Staphylococcus aureus [12]): 0.25 µg/mL (≈ 0.629 µM)
MIC (Staphylococcus aureus [13]): 0.25 µg/mL (≈ 0.629 µM)
MIC (Staphylococcus aureus [14]): 0.5 µg/mL (≈ 1.26 µM)
MIC (Staphylococcus aureus [15]): 0.25 µg/mL (≈ 0.629 µM)
MIC (Staphylococcus aureus [16]): 0.125 µg/mL (≈ 0.315 µM)
MIC [17]: 0.06 µg/mL (≈ 0.151 µM)
MIC (Streptococcus pneumoniae [18]): 0.25 µg/mL (≈ 0.629 µM)
MIC (Streptococcus pneumoniae [19]): 0.125 µg/mL (≈ 0.315 µM)
MIC (Enterococcus faecalis [20]): 2 µg/mL (≈ 5.03 µM)
MIC (Enterococcus faecalis [21]): 2 µg/mL (≈ 5.03 µM)
MIC (Listeria monocytogenes): 0.125 µg/mL (≈ 0.315 µM)
inhibition (Escherichia coli): inactive
inhibition (Pseudomonas aeruginosa): inactive
inhibition (Acinetobacter baumannii): inactive
Activity (Caco-2): Non-Toxic
hemolysis at 1 h, 128 ug/ml [22]: 9%
MBC (Staphylococcus aureus [23]): 1 µg/mL (≈ 2.52 µM)
fractional inhibitory concentration index (FICI) (Staphylococcus aureus [24]): 1.5
fractional inhibitory concentration index (FICI) (Staphylococcus aureus [25]): 0.5
fractional inhibitory concentration index (FICI) (Staphylococcus aureus [26]): 0.75
fractional inhibitory concentration index (FICI) (Staphylococcus aureus [27]): 1
Activity (Staphylococcus aureus [28]): 3.96 log10CFU/ml
Activity (J774): Non-Toxic
